Experimental findings from ChEMBL document CHEMBL3407460, “Synthesis of novel thiazole-based 8,9-dihydro-7H-pyrimido[4,5-b][1,4]diazepines as potential antitumor and antifungal agents” (2015) are described below.

Holding throughout (type): functional
Assay [1] concerns Candida albicans. Kind of assay: Antifungal activity against Candida albicans ATCC 10231 assessed as growth inhibition at 62.5 ug/ml after 48 hrs by broth microdilution method. As to conditions: ATCC 10231, 48 h. A digest of the protocol:
(§1)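 CLSI M27-A3 broth microdilution in RPMI-1640. Compound stocks were made in DMSO (final at most 1%) and tested at final levels of 250 to 0.98. Inoculum was 1–5 × 10^3 CFU/mL, incubated 48 h at 30 °C in a moist, dark chamber. Growth and sterility control wells were included.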
On the technique in general: Broth dilution looks for growth in wells or tubes with falling amounts of substance.

In assay [2] the test system is Candida albicans. Kind of assay: Antifungal activity against Candida albicans ATCC 10231 assessed as growth inhibition at 125 ug/ml after 48 hrs by broth microdilution method. As to conditions: ATCC 10231, 48 h. A digest of the protocol:
as §1

The test system of assay [3] is Candida albicans. Nature of the assay: Antifungal activity against Candida albicans ATCC 10231 assessed as growth inhibition at 250 ug/ml after 48 hrs by broth microdilution method. The conditions noted are these: ATCC 10231, 48 h. In outline:
as §1

Assay [4] concerns Candida albicans. Kind of assay: Antifungal activity against Candida albicans ATCC 10231 assessed as growth inhibition at 31.25 ug/ml after 48 hrs by broth microdilution method. As to conditions: ATCC 10231, 48 h. A digest of the protocol:
as §1

Assay [5] has as its system Cryptococcus neoformans. Kind of assay: Antifungal activity against Cryptococcus neoformans ATCC 32264 assessed as growth inhibition at 250 ug/ml after 48 hrs by broth microdilution method. The conditions noted are these: ATCC 32264, 48 h. A digest of the protocol: as §1
The test system of assay [6] is Candida albicans. Nature of the assay: Antifungal activity against Candida albicans ATCC 10231 assessed as growth inhibition at 15.62 ug/ml after 48 hrs by broth microdilution method. As to conditions: ATCC 10231, 48 h. In outline:
as §1

The test system of assay [7] is Cryptococcus neoformans. Nature of the assay: Antifungal activity against Cryptococcus neoformans ATCC 32264 assessed as growth inhibition at 125 ug/ml after 48 hrs by broth microdilution method. The conditions noted are these: ATCC 32264, 48 h. A digest of the protocol:
as §1

In assay [8] the test system is Cryptococcus neoformans. Nature of the assay: Antifungal activity against Cryptococcus neoformans ATCC 32264 assessed as growth inhibition at 15.62 ug/ml after 48 hrs by broth microdilution method. As to conditions: ATCC 32264, 48 h. In outline:
as §1

For assay [9], the system named is Candida albicans. Kind of assay: Antifungal activity against Candida albicans ATCC 10231 assessed as growth inhibition at 7.81 ug/ml after 48 hrs by broth microdilution method. The conditions noted are these: ATCC 10231, 48 h. In outline: as §1
Assay [10] has as its system Cryptococcus neoformans. Kind of assay: Antifungal activity against Cryptococcus neoformans ATCC 32264 assessed as growth inhibition at 7.81 ug/ml after 48 hrs by broth microdilution method. As to conditions: ATCC 32264, 48 h. In outline: as §1
In assay [11] the test system is Cryptococcus neoformans. Kind of assay: Antifungal activity against Cryptococcus neoformans ATCC 32264 assessed as growth inhibition at 3.9 ug/ml after 48 hrs by broth microdilution method. As to conditions: ATCC 32264, 48 h. In outline: as §1
Assay [12] deals with Candida albicans. Nature of the assay: Antifungal activity against Candida albicans ATCC 10231 assessed as growth inhibition at 3.9 ug/ml after 48 hrs by broth microdilution method. The conditions noted are these: ATCC 10231, 48 h. In outline:
as §1

Assay [13] relates to Cryptococcus neoformans. Kind of assay: Antifungal activity against Cryptococcus neoformans ATCC 32264 assessed as growth inhibition at 31.25 ug/ml after 48 hrs by broth microdilution method. As to conditions: ATCC 32264, 48 h. A digest of the protocol:
as §1

Assay [14] has as its system Cryptococcus neoformans. Kind of assay: Antifungal activity against Cryptococcus neoformans ATCC 32264 assessed as growth inhibition at 62.5 ug/ml after 48 hrs by broth microdilution method. The conditions noted are these: ATCC 32264, 48 h. A digest of the protocol: as §1

Molecules are shown by their SMILES.

In the case of `Nc1nc(N)c2c(n1)NC(c1sc(Cl)nc1Cl)CC(c1ccc3c(c1)OCO3)=N2` (centres undefined), the inhibition (in general, the change of the read-out against control, counted positive when it falls) at 62.5 µg/mL with Candida albicans [1] came to 41.6%; with Cryptococcus neoformans [14], 19.5%. Further, the inhibition at 125 µg/mL with Candida albicans [2] turned out to be 48.1%; in the assay on Cryptococcus neoformans [7] it was 36.9%. Further, the results for the inhibition at 250 µg/mL in the assay on Candida albicans [3] and in the assay with Cryptococcus neoformans [5] were 56.8% and 58.5%, respectively. The values for the inhibition at 31.25 µg/mL with Candida albicans [4] and with Cryptococcus neoformans [13] were 24.3% and 7.07%, respectively. The inhibition at 15.62 µg/mL in the assay with Candida albicans [6] came to 0%; with Cryptococcus neoformans [8] it was 5.35%. Further, the inhibition at 7.81 µg/mL in the assay with Candida albicans [9] stood at 0%; with Cryptococcus neoformans [10] it was 3.92%. The inhibition at 3.9 µg/mL with Cryptococcus neoformans [11] and with Candida albicans [12] was 0% each time.
